Experimental data as given in ChEMBL document CHEMBL1949533, “Novel molecular combination deriving from natural aminoacids and polyphenols: Design, synthesis and free-radical scavenging activities” (Eur J Med Chem, 2012).

How the values were obtained:
[1] = test system: Radical scavenging activity; test: Antioxidant activity assessed as DPPH free radical scavenging activity by UV-Vis spectrophotometry; assay type: functional
Method in brief: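 DPPH methanolic solution (1.5 mL) mixed with 0.750 mL compound solution at 1, 0.5, 0.25, 0.125 and 0.0625 mg/mL; absorbance decrease read at 517 nm and % remaining DPPH radical calculated. IC50 (concentration halving initial DPPH) derived by regression across concentrations, expressed as nmol/mL.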

[2] = Antioxidant activity assessed as trolox equivalents ratio of AAPH radical scavenging activity after 30 mins by ORAC-fluorescein assay; assay type: functional
Method in brief: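 Compounds dissolved in PBS immediately before use, pH 7.4; fluorescein quenching initiated by AAPH, fluorescence (excitation 485 nm) read at 37 °C every 5 min up to 30 min. Net area under fluorescein decay curve (blank minus sample) converted to Trolox equivalents via 10–50 µM Trolox calibration; three replicates.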

Row | SMILES | IC50 [1] [µM] | Ratio [2]
1 | O=C(O)/C=C/c1ccc(O)c(O)c1 [CAFFEIC ACID] | 41 | 2.7
2 | O=C(/C=C/c1ccc(O)c(O)c1)N[C@@H](Cc1ccc(O)cc1)C(=O)NCCc1ccc(O)c(O)c1 | 32 | 2.79
3 | COC(=O)[C@@H](N)CCSC.Cl [METHIONINE METHYL ESTER HYDROCHLORIDE] | > 1250 | 0.8
4 | O=C(Cc1ccc(O)c(O)c1)N[C@@H](Cc1ccc(O)cc1)C(=O)NCCc1ccc(O)c(O)c1 | 32 | 3.82
5 | Cc1c(C)c2c(c(C)c1O)CCC(C)(C(=O)O)O2 (racemic) [TROLOX] | 55 | –
6 | CSCC[C@H](NC(=O)Cc1ccc(O)c(O)c1)C(=O)NCCc1ccc(O)c(O)c1 | 68 | 1.24
7 | COC(=O)[C@@H](N)CS.Cl | 123 | 0.3
8 | CSCC[C@H](NC(=O)/C=C/c1ccc(O)c(O)c1)C(=O)NCCc1ccc(O)c(O)c1 | 23 | 3.38
9 | COC(=O)[C@@H](N)Cc1ccc(O)cc1.Cl | > 1280 | 3.9
10 | O=C(O)Cc1ccc(O)c(O)c1 [3,4-DIHYDROXYPHENYLACETIC ACID] | 26 | 4.2

The next lines start with results.

Row | IC50 [1] [µM] | SMILES | Ratio [2]
11 | 148 | COC(=O)[C@H](CS)NC(=O)/C=C/c1ccc(O)cc1 | –
12 | 143 | COC(=O)[C@H](CS)NC(=O)c1cc(OC)c(O)c(OC)c1 | –
13 | 22 | COC(=O)[C@H](CS)NC(=O)/C=C/c1ccc(O)c(O)c1 | 1.4
14 | 76 | COC(=O)[C@H](CS)NC(=O)/C=C/c1cc(OC)c(O)c(OC)c1 | 1.3
15 | 20 | O=C(Cc1ccc(O)c(O)c1)N[C@@H](CS)C(=O)NCCc1ccc(O)c(O)c1 | 1.77
16 | 26 | O=C(/C=C/c1ccc(O)c(O)c1)N[C@@H](CS)C(=O)NCCc1ccc(O)c(O)c1 | 0.855
17 | 25 | COC(=O)[C@H](CCSC)NC(=O)/C=C/c1ccc(O)c(O)c1 | 2.3
18 | 150 | COC(=O)[C@H](CS)NC(=O)/C=C/c1ccccc1O | –
19 | 44 | COC(=O)[C@H](Cc1ccc(O)cc1)NC(=O)Cc1ccc(O)c(O)c1 | 4.8
20 | 84 | COC(=O)[C@H](CS)NC(=O)/C=C/c1ccc(O)c(OC)c1 | 1.4
21 | 185 | COC(=O)[C@H](CS)NC(=O)/C=C/c1cccc(O)c1 | –
22 | 29 | COC(=O)[C@H](CS)NC(=O)Cc1ccc(O)c(O)c1 | 3
23 | 48 | COC(=O)[C@H](CCSC)NC(=O)Cc1ccc(O)c(O)c1 | 3.6
24 | 82 | COC(=O)[C@H](CS)NC(=O)Cc1ccc(O)c(OC)c1 | 2.4
25 | 30 | COC(=O)[C@H](Cc1ccc(O)cc1)NC(=O)/C=C/c1ccc(O)c(O)c1 | 3.4
